This passage reports E max, IC50 and Ki results from ChEMBL document CHEMBL1125258, “Topographically designed analogues of [D-Pen,D-Pen5]enkephalin” (J Med Chem, 1991).

Structures are written as SMILES. Where only a bound is given, the exact number is not on record here.

Assay [1] is filed under the species Cavia porcellus. Put plainly: Percent maximal inhibition (Emax) was measured using guinea pig ileum assay (GPI). The assay is classed as functional.
In assay [2] the target is T1, Mu-type opioid receptor (Rattus norvegicus, UniProt P33535). Put plainly: Inhibitory activity measured against [3H]CTOP (Opioid receptor mu 1) in rat brain using radioreceptor binding assays. The assay is classed as tissue-based. The method in brief:
(§1)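 Male Sprague-Dawley rat whole brain minus cerebellum, homogenised and washed three times (30 min at 25 °C in 50 mM Tris) to remove endogenous opioids. Homogenate at 0.5% final was incubated with 0.5 nM [3H]CTOP in 50 mM Tris-HCl pH 7.4 containing 5 mM MgCl2 and BSA 1 mg/mL for 120 min at 25 °C. Nonspecific binding was defined with 1 μM naltrexone. Bound ligand was collected by filtration and counted by scintillation; duplicates, 2–4 experiments.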

Assay [3] concerns the target T2, Delta-type opioid receptor (Rattus norvegicus, UniProt P33533). Nature of the assay: Inhibitory activity measured against [3H]DPDPE (Opioid receptor delta 1 ligand) in rat brain using radioreceptor binding assays. The class given is tissue-based. An outline of the steps:
(§2)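 Male Sprague-Dawley rat brain membranes (minus cerebellum), washed three times to remove endogenous opioids. Specific binding was defined as that displaced by 1 μM naltrexone. Filtration and scintillation counting; duplicates, 2–4 experiments.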

The target of assay [4] is Mu-type opioid receptor (Cavia porcellus, UniProt P97266). Put plainly: Inhibitory activity measured against Opioid receptor mu 1 using guinea pig ileum assay (GPI). The assay is classed as tissue-based. The method in brief:
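Longitudinal muscle-myenteric plexus from the ileum of male Hartley guinea pigs (150–400 g) in oxygenated Krebs bicarbonate at 37 °C under 1 g tension. Electrical stimulation at 0.1 Hz with 0.4-ms pulses at supramaximal voltage. Agonist exposure was 3 min, followed by rinse and 8 min re-equilibration. Percent inhibition of contraction was fitted to a logistic equation for IC50; duplicates, 2–4 experiments.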

The target of assay [5] is Delta-type opioid receptor (Mus musculus, UniProt P32300). Nature of the assay: Inhibitory activity measured against Opioid receptor delta 1 using mouse vas deference assay (MVD). An outline of the steps:
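Vas deferens from male ICR mice (25–30 g) in magnesium-free oxygenated Krebs bicarbonate at 37 °C under 0.5 g tension. Electrical stimulation at 0.1 Hz with 2.0-ms pulses at supramaximal voltage. Agonist contact was 3 min.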

The target in assay [6] is T1, Mu-type opioid receptor. Nature of the assay: Binding affinity measured against [3H]CTOP (Opioid receptor mu 1) in rat brain using radioreceptor binding assays. The class given is tissue-based. An outline of the steps: as §1
The target of assay [7] is T2, Delta-type opioid receptor. Nature of the assay: Binding affinity measured against [3H]DPDPE (Opioid receptor delta 1 ligand) in rat brain using radioreceptor binding assays. The assay is classed as tissue-based. The method in brief: as §2

T1 sequence (P33535 whole entry): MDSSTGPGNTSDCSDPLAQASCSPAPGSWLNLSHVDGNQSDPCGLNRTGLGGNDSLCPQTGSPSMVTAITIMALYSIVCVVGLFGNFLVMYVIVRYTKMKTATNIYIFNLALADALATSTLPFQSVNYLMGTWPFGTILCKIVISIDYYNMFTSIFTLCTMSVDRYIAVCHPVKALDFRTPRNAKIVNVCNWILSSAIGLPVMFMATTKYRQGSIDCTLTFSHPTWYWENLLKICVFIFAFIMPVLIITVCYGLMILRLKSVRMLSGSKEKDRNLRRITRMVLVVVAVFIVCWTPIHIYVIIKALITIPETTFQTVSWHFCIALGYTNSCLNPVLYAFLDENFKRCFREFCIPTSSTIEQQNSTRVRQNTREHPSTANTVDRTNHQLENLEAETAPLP
Mu-type opioid receptor (Cavia porcellus, UniProt P97266), sequence (P97266 whole entry): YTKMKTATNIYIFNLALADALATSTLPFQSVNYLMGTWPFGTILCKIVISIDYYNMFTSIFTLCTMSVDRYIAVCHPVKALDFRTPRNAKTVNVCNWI
T2 sequence (P33533 whole entry): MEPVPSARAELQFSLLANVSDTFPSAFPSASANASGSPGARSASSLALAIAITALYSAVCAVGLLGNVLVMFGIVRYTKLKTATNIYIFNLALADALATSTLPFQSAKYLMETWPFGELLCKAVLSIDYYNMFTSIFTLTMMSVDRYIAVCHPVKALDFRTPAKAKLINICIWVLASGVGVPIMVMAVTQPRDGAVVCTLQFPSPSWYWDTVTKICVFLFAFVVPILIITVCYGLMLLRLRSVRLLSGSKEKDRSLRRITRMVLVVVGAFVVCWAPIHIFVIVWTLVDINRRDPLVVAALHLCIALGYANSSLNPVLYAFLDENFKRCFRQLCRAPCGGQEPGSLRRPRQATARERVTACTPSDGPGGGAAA
Delta-type opioid receptor (Mus musculus, UniProt P32300), sequence (P32300 whole entry): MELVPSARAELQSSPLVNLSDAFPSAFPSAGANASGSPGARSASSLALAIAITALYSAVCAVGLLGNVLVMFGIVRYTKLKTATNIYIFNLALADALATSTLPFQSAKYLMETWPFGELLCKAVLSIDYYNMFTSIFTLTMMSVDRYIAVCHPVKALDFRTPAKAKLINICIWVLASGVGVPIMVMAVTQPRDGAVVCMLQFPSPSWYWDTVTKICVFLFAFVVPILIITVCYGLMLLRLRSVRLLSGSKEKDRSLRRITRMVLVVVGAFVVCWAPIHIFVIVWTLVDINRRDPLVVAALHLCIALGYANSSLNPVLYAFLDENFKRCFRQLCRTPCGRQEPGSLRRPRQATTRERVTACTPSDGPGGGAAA

With `C[C@H](c1ccccc1)[C@H]1NC(=O)CNC(=O)[C@H](NC(=O)[C@@H](N)Cc2ccc(O)cc2)C(C)(C)SSC(C)(C)[C@H](C(=O)O)NC1=O`, the E max in assay [1] is 100%.

Take `C[C@H](c1ccc([N+](=O)[O-])cc1)[C@@H]1NC(=O)CNC(=O)[C@H](NC(=O)[C@@H](N)Cc2ccc(O)cc2)C(C)(C)SSC(C)(C)[C@H](C(=O)O)NC1=O` [listing 1 of 2 here]: the half-inhibitory concentration (IC50) in assay [2] was determined as 105 nM; in assay [3], 4.2 nM; in assay [4], 2700 nM; in assay [5], 27 nM. The Ki came out at 24 nM in assay [6] and 3.4 nM in assay [7].

For the compound `C[C@H](c1ccc([N+](=O)[O-])cc1)[C@@H]1NC(=O)CNC(=O)[C@H](NC(=O)[C@@H](N)Cc2ccc(O)cc2)C(C)(C)SSC(C)(C)[C@H](C(=O)O)NC1=O` [listing 2 of 2 here], the E max in assay [1] came to 74%.

For the compound `C[C@@H](c1ccccc1)[C@H]1NC(=O)CNC(=O)[C@H](NC(=O)[C@@H](N)Cc2ccc(O)cc2)C(C)(C)SSC(C)(C)[C@H](C(=O)O)NC1=O`, the E max in assay [1] came out at 100%.

Regarding `C[C@@H](c1ccc([N+](=O)[O-])cc1)[C@H]1NC(=O)CNC(=O)[C@H](NC(=O)[C@@H](N)Cc2ccc(O)cc2)C(C)(C)SSC(C)(C)[C@H](C(=O)O)NC1=O` [listing 1 of 2 here], the IC50 is 1020 nM in assay [2], 222 nM in assay [3], 12300 nM in assay [4] and 1790 nM in assay [5]. Further, the Ki was found to be 240 nM in assay [6] and 180 nM in assay [7].

Turning to `C[C@@H](c1ccc([N+](=O)[O-])cc1)[C@H]1NC(=O)CNC(=O)[C@H](NC(=O)[C@@H](N)Cc2ccc(O)cc2)C(C)(C)SSC(C)(C)[C@H](C(=O)O)NC1=O` [listing 2 of 2 here], the E max in assay [1] is recorded as 66%.

The compound `C[C@H](c1ccccc1)[C@@H]1NC(=O)CNC(=O)[C@H](NC(=O)[C@@H](N)Cc2ccc(O)cc2)C(C)(C)SSC(C)(C)[C@H](C(=O)O)NC1=O` (stereo in doubt; 4) returned an E max in assay [1] of 56%.

Take `C[C@H](c1ccc([N+](=O)[O-])cc1)[C@H]1NC(=O)CNC(=O)[C@@H](NC(=O)[C@@H](N)Cc2ccc(O)cc2)C(C)(C)SSC(C)(C)[C@@H](C(=O)O)NC1=O` (stereo in doubt; 6): the IC50 in assay [2] was 2200 nM; in assay [3] it was 6.89 nM; in assay [4], 25700 nM; in assay [5], 4.59 nM. Further, the results for the inhibition constant Ki in assay [6] and in assay [7] were 530 nM and 5.5 nM, respectively. The compound further registered an E max in assay [1] of 73%.

Take `C[C@H](c1ccc([N+](=O)[O-])cc1)[C@H]1NC(=O)CNC(=O)[C@@H](NC(=O)[C@@H](N)Cc2ccc(O)cc2)C(C)(C)SSC(C)(C)[C@@H](C(=O)O)NC1=O` (stereo in doubt; 7): the IC50 was greater than 10000 nM in assay [2], 226 nM in assay [3], greater than 10000 nM in assay [4] and 630 nM in assay [5]. The same compound came in with a Ki in assay [7] of 180 nM.

In general, IC50 refers to the concentration at which inhibition is half-maximal. A lower IC50 goes with higher potency. The term Ki denotes the equilibrium dissociation constant of an inhibitor or competing ligand from its target. Read a low Ki as a stronger hold on the target.
